Results reported in ChEMBL document CHEMBL1126252, “cis-bis(pyridine)platinum(II) organoamides with unexpected growth inhibition properties and antitumor activity” (1992).

Key:
L1210 [1] = assay: Compound was evaluated in vitro for its inhibitory activity against L1210 leukemia cell line using Coulter counter assay; format: functional; settings: Mus musculus
How it was run: (§1)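 Log-phase murine L1210 or cisplatin-resistant L1210/DDP cells, drug in ethanol, ethanol/DMSO or DMF (final solvent ≤1.0%) with vehicle-only controls. Exposure was continuous for 48 h, or 2 h followed by 46 h growth. Cells were counted on a Coulter counter. ID50 (μM) was read from the percentage growth versus dose curve; single determinations, ranges, or mean ± range of 2–4.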

P388 [2] = assay: Mean survival time of treated animals compared with those of control animals expressed as percentage. T/C was determined against murine leukemia P388 implanted mouse at the dose of 140 umol/kg; format: functional
How it was run: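 BDF1 mice (six per group) inoculated ip with 10^6 P388 leukemia cells on day 0; Pt compounds given ip on days 1, 5 and 9 in 1% Tween-20/saline (1:9), five doses over a 16-fold range including the maximum tolerated dose. Untreated/vehicle negative controls; 5-fluorouracil (50 mg/kg) positive control. Animals observed 30–60 days; %T/C = mean survival time treated vs control.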

L1210 [3] = assay: Mean survival time of treated animals compared with those of control animals expressed as percentage T/C was determined against murine leukemia L1210 implanted mouse at the dose of 113 umol/kg; format: functional
How it was run: (§2)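 Groups of six BDF1 mice were injected ip on day 0 with 10^6 P388, 5 × 10^6 P388/DDP or 10^5 L1210 cells. Pt compounds in 1% Tween-20/saline (1:9) were given ip on days 1, 5 and 9 at five doses spanning a 16-fold range. Controls were untreated or vehicle-only. Mice were observed 30–60 days; %T/C is treated versus control mean survival time.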

L1210 [4] = assay: Compound was evaluated in vitro for its inhibitory activity against L1210 leukemia cell line using […]; format: functional, cell-based; settings: Mus musculus
How it was run: (§3)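 L1210 or L1210/DDP cells were dosed as for counting (48 h continuous, or 2-h pulse then 46 h), with vehicle controls. Growth was read by mitochondrial reduction of tetrazolium (MTT), modified Mosmann method. ID50 (μM) was taken from the percentage growth versus dose curve; single determinations, ranges, or mean ± range of 2–4.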

P388 [5] = assay: Mean survival time of treated animals compared with those of control animals was determined against murine leukemia P388 implanted mouse at the dose of 113 umol/kg; format: functional; how it was run: as §2
L1210 [6] = assay: Compound was evaluated in vitro for its inhibitory activity against L1210/DDP leukemia cell line using MTT assay; format: functional, cell-based; settings: Mus musculus; how it was run: as §3
HT-29 [7] = assay: Compound was evaluated in vitro for its inhibitory activity againstHT-29 and BE human colon carcinoma cell line using Coulter counter assay; format: functional, cell-based
How it was run: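 HT-29 and BE human colon cells were grown 12 h in EMEM with 1% glutamine and 15% fetal calf serum. Drug or solvent was added (final solvent ≤1.0%) for a further 2 days. Cells were released with pronase and Coulter counted. ID50 (μM) was taken from the percentage growth versus dose curve, with vehicle controls.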

P388/DDP [8] = assay: Mean survival time of treated animals compared with those of control animals expressed as percentage T/C was determined against murine leukemia P388/DDP (cisplatin resistant) implanted mouse at the dose of 113 umol/kg; format: functional; how it was run: as §2
L1210 [9] = assay: Compound was evaluated in vitro for its inhibitory activity against L1210/DDP leukemia cell line using Coulter counter assay; format: functional, cell-based; settings: Mus musculus; how it was run: as §1
HT-29 [10] = assay: Compound was evaluated in vitro for its inhibitory activity againstHT-29 and BE human colon carcinoma cell line using MTT assay; format: functional, cell-based
How it was run: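 HT-29 and BE colon cells were pre-grown 12 h in EMEM with 1% glutamine and 15% FCS, then exposed to drug or vehicle for 2 days. Cells were released with pronase and growth was read by MTT tetrazolium reduction. ID50 (μM) was taken from the percentage growth versus dose curve.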

P388 [11] = assay: Mean survival time of treated animals compared with those of control animals expressed as percentage. T/C was determined against murine leukemia P388 implanted mouse at the dose of 20 umol/kg; format: functional; how it was run: as §2
P388/DDP [12] = assay: Mean survival time of treated animals compared with those of control animals expressed as percentage T/C was determined against murine leukemia P388/DDP (cisplatin resistant) implanted mouse at the dose of 20 umol/kg; format: functional; how it was run: as §2

## Fc1cc(F)c(F)c(NCCNc2c(F)c(F)cc(F)c2F)c1F
L1210 [1]; read-out: ID50 (the source's name)
  IC50: 37 µM
P388 [2]
  T/C: 108%

## 1-[2-(1-pyridiniumyl)-1,3-di(2,3,5,6-tetrafluorophenyl)tetrahydro-1H-2-imidazolyl]pyridinium (platinumcomplex)
L1210 [3]
  T/C: 172%
L1210 [1]
  ID50: 1.2 µM
L1210 [4]
  ID50: 1.6 µM
P388 [5]
  T/C: 206%
L1210 [6]
  ID50: 1.4 µM
HT-29 [7]
  ID50: 1 µM
P388/DDP [8]
  T/C: 115%
L1210 [9]
  ID50: 1 µM
HT-29 [10]
  ID50: 1.1 µM

## CISPLATIN
L1210 [1]
  ID50: 0.6 µM
L1210 [4]
  ID50: 1.1 µM
L1210 [6]
  ID50: 20.3 µM
P388 [11]
  T/C: 248%
HT-29 [7]
  ID50: 0.7 µM
L1210 [9]
  ID50: 6.7 µM
P388/DDP [12]
  T/C: 122%
